The text below walks through data of ChEMBL document CHEMBL5038571, “Design and Synthesis of EZH2-Based PROTACs to Degrade the PRC2 Complex for Targeting the Noncatalytic Activity of EZH2” (J Med Chem, 2021).

Test [1] deals with T1, Protein cereblon/Histone-lysine N-methyltransferase EZH2 (Homo sapiens) (UniProt Q15910+Q96SW2). Nature of the test: PROTAC activity at CRBN E3 ligase/EZH2 in PRC2 complex in human WSUDLCL2 cells assessed as reduction in H3K27me3 level incubated for 48 hrs by Western blot analysis. The test is classed as cell-based. The following applies: dose 1-10 µM. The procedure, abridged: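 WSU-DLCL-2 cells treated 48 h (1 μM for the single-concentration screen), lysed; SDS-PAGE, nitrocellulose transfer, 5% milk block, primary antibody 4 °C overnight, chemiluminescence. Bands quantified by densitometry, normalized to GAPDH, expressed relative to DMSO-treated cells; mean ± SD of three independent experiments, t-test.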

In test [2] the target is T1, Protein cereblon/Histone-lysine N-methyltransferase EZH2 (Homo sapiens). Description: PROTAC activity at CRBN E3 ligase/EZH2 in PRC2 complex in human WSUDLCL2 cells assessed as induction of SUZ12 degradation at 10 uM incubated for 48 hrs by Western blot analysis. The test is classed as cell-based. For orientation: A western blot detects proteins with antibodies after separation by electrophoresis.

Test [3] shares this target. Nature of the test: PROTAC activity at CRBN E3 ligase/EZH2 in PRC2 complex in human WSUDLCL2 cells assessed as induction of EED degradation at 10 uM incubated for 48 hrs by Western blot analysis. In kind it is cell-based.
For test [4] the target is unchanged. Description: PROTAC activity at CRBN E3 ligase/EZH2 in PRC2 complex in human LNCaP cells assessed as induction of SUZ12 degradation by measuring reduction in SUZ12 protein level at 1 uM incubated for 48 hrs by Western blot analysis. In kind it is cell-based. The method in brief: (§1)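 Cells cultured in DMEM or RPMI 1640 with 10% FBS and 1% penicillin-streptomycin, 37 °C, 5% CO2; exposed to 1 μM compound for 48 h. Lysates run on SDS-PAGE and transferred to nitrocellulose. Blocked 2 h in 5% skim milk, primary antibody overnight at 4 °C, then secondary antibody. Chemiluminescent detection of PRC2 subunits and H3K27me3.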

The target is the same in test [5]. Description: PROTAC activity at CRBN E3 ligase/EZH2 in PRC2 complex in human LNCaP cells assessed as induction of RbAp48 degradation by measuring reduction in RbAp48 protein level at 1 uM incubated for 48 hrs by Western blot analysis. The test is classed as cell-based. The method in brief:
(§2)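 Cancer cell lines exposed to 1 μM compound for 48 h. Lysates immunoblotted (SDS-PAGE, nitrocellulose, 5% milk block, primary antibody overnight at 4 °C) for EZH2, SUZ12, EED, RbAp48 and H3K27me3. Bands quantified by densitometry and normalized to GAPDH.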

For test [6] the target is unchanged. Nature of the test: PROTAC activity at CRBN E3 ligase/EZH2 in PRC2 complex in human A2780 cells assessed as induction of EED degradation by measuring reduction in EED protein level at 1 uM incubated for 48 hrs by Western blot analysis. The test is classed as cell-based. The method in brief: as §2
Test [7] shares this target. Nature of the test: PROTAC activity at CRBN E3 ligase/EZH2 in PRC2 complex in human A2780 cells assessed as reduction in H3K27me3 level at 1 uM incubated for 48 hrs by Western blot analysis. In kind it is cell-based. The method in brief: as §2
The target is the same in test [8]. Nature of the test: PROTAC activity at CRBN E3 ligase/EZH2 in PRC2 complex in human SK-OV-3 cells assessed as induction of EZH2 degradation by measuring reduction in EZH2 protein level at 1 uM incubated for 48 hrs by Western blot analysis. In kind it is cell-based. The procedure, abridged:
as §1

The target is the same in test [9]. Nature of the test: PROTAC activity at CRBN E3 ligase/EZH2 in PRC2 complex in human WSUDLCL2 cells assessed as effect on EZH2 mRNA expression at 1 uM incubated for 48 hrs by RT-qPCR analysis. In kind it is cell-based. The method in brief:
(§3)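 WSU-DLCL-2 cells treated 48 h with 1 μM compound. Total RNA extracted with Trizol and reverse-transcribed. SYBR qPCR run as 95 °C 30 s, then 40 cycles of 95 °C 6 s and 60 °C 20 s. PRC2 subunit mRNA normalized to the DMSO-treated group; mean SD, t-test.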

For test [10] the target is unchanged. Nature of the test: PROTAC activity at CRBN E3 ligase/EZH2 in PRC2 complex in human WSUDLCL2 cells assessed as effect on RbAp48 mRNA expression at 1 uM incubated for 48 hrs by RT-qPCR analysis. The test is classed as cell-based. The procedure, abridged:
as §3
Background: In qPCR the cycle at which signal appears reflects the starting amount.

For test [11] the target is unchanged. Description: PROTAC activity at CRBN E3 ligase/EZH2 in PRC2 complex in human WSUDLCL2 cells assessed as downregulation of EZH2 expression at 1 uM pretreated with MG-132 for 4 hrs followed by compound addition and measured after 48 hrs by Western blot analysis. The test is classed as cell-based. The procedure, abridged:
(§4)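 WSU-DLCL-2 cells pretreated 4 h with the named inhibitor, then compound added and incubated a further 48 h. EZH2, SUZ12, EED and RbAp48 measured by western blot (nitrocellulose transfer, skim-milk block, primary antibody overnight at 4 °C, chemiluminescent detection).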

In the next test the test system is WSUDLCL2. Description: Upregulation of TXINP mRNA expression in human WSUDLCL2 cells at 1 uM incubated for 48 hrs by qRT-PCR analysis. The test is classed as functional, cell-based. The method in brief:
(§5)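 WSU-DLCL-2 or Pfeiffer cells treated 48 h. Trizol RNA extraction, reverse transcription, SYBR qPCR (95 °C 30 s; 40 cycles of 95 °C 6 s, 60 °C 20 s). mRNA normalized to DMSO-treated cells; mean ± SD of three independent experiments, t-test.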

The test system of test [12] is Pfeiffer. Description: Upregulation of ADRB2 mRNA expression in human Pfeiffer cells at 1 uM incubated for 48 hrs by qRT-PCR analysis. In kind it is functional, cell-based. The method in brief:
as §5

Test [13] has as its system Pfeiffer. Description: Upregulation of TNFRSF21 mRNA expression in human Pfeiffer cells at 1 uM incubated for 48 hrs by qRT-PCR analysis. The test is classed as functional, cell-based. The method in brief: as §5
For another test, the system named is A549. Description: Downregulation of ARL6IP mRNA expression in human A549 cells at 10 uM incubated for 48 hrs by qRT-PCR analysis. In kind it is functional, cell-based. The method in brief: (§6)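 Cells treated 48 h. Total RNA extracted with Trizol, reverse-transcribed, and SYBR RT-qPCR run: 95 °C 30 s, then 40 cycles of 95 °C 6 s and 60 °C 20 s. mRNA normalized to the DMSO-treated group. Mean SD of three independent experiments, t-test versus DMSO.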

For another test, the system named is NCI-H1299. Nature of the test: Downregulation of TACC3 mRNA expression in human NCI-H1299 cells at 10 uM incubated for 48 hrs by qRT-PCR analysis. In kind it is functional, cell-based. The procedure, abridged: as §6
Test [14] deals with MDA-MB-468. Description: Downregulation of CHEK1 mRNA expression in human MDA-MB-468 cells at 10 uM incubated for 48 hrs by qRT-PCR analysis. In kind it is functional, cell-based. The method in brief: as §6
Test [15] concerns Pfeiffer. Nature of the test: Antiproliferative activity against human Pfeiffer cells harboring EZH2-A677G mutant assessed as inhibition of cell growth incubated for 3 to 7 days by optical microscopic analysis (Rvb= 0.49 uM). In kind it is functional, cell-based.
The target of test [16] is T1, Protein cereblon/Histone-lysine N-methyltransferase EZH2 (Homo sapiens). Description: PROTAC activity at CRBN E3 ligase/EZH2 in PRC2 complex in human WSUDLCL2 cells assessed as downregulation of SUZ12 expression at 1 uM pretreated with MLN4924 for 4 hrs followed by compound addition and measured after 48 hrs by Western blot analysis. In kind it is cell-based. The method in brief:
as §4

Test [17] has the same target. Description: PROTAC activity at CRBN E3 ligase/EZH2 in PRC2 complex in human WSUDLCL2 cells assessed as downregulation of EED expression at 1 uM pretreated with MLN4924 for 4 hrs followed by compound addition and measured after 48 hrs by Western blot analysis. The test is classed as cell-based. The procedure, abridged:
as §4

Test [18] concerns MDA-MB-468. Description: Downregulation of CENPK mRNA expression in human MDA-MB-468 cells at 10 uM incubated for 48 hrs by qRT-PCR analysis. The test is classed as functional, cell-based. The method in brief: as §6

The structures appear in SMILES notation. Active and inactive are the calls of the source. The rule behind the calls is not given here.

T1 sequence (Q15910 whole entry, looked up): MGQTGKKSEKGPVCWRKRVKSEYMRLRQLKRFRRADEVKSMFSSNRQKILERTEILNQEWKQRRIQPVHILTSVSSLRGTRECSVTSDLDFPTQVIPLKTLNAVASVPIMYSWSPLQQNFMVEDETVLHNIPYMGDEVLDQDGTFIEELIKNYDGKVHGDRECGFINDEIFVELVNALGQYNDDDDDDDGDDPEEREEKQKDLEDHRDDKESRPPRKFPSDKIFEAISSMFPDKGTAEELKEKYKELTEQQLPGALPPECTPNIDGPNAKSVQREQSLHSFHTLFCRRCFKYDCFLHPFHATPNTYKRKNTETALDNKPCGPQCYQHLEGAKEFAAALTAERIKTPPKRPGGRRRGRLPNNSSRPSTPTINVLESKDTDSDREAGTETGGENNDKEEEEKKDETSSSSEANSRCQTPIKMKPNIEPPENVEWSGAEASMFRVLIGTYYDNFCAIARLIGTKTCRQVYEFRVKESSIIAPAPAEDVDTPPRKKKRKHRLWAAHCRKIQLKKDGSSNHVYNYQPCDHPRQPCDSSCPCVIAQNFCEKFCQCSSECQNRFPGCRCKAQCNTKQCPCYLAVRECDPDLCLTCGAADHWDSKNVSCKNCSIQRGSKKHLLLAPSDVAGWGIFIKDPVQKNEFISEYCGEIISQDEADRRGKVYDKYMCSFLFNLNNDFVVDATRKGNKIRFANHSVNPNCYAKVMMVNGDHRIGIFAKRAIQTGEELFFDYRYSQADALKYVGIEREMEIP
T1 sequence (Q96SW2 whole entry, looked up): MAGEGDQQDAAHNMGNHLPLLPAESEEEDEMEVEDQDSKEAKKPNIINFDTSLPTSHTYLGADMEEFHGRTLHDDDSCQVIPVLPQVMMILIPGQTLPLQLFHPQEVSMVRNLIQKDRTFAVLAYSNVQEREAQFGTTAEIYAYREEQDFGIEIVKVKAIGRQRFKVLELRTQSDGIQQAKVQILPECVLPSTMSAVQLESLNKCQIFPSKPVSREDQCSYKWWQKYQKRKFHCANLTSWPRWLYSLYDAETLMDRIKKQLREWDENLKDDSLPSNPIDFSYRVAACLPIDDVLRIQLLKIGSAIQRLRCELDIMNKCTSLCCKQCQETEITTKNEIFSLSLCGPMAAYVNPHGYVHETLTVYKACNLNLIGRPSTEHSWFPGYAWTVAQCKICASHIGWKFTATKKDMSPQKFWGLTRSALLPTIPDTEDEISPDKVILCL

The term IC50 denotes the midpoint of a concentration-inhibition curve. For the molecule `CCN(c1cc(-c2ccc(CN3CCN(CCCCCCCOc4cccc5c4C(=O)N(C4CCC(=O)NC4=O)C5=O)CC3)cc2)cc(C(=O)NCc2c(C)cc(C)[nH]c2=O)c1C)C1CCOCC1` (stereo unspecified), the Activity result in test [1] is “Dose-Dependent Effect”. Besides, the result (in test [2]; in [3]; in test [9]; in test [10]; in [11]; in the test with WSUDLCL2) was inactive. For the same molecule, the outcome in test [16] and in test [17] was inactive. Further, the result (in test [4]; in test [5]; in [6]; in [7]; in test [8]; with Pfeiffer [12]) was Active. Further, the outcome in the test with Pfeiffer [13], in the test with A549, in the test on NCI-H1299, in the test on MDA-MB-468 [14] and in the test on MDA-MB-468 [18] was Active. Further, the IC50 with Pfeiffer [15] came to 210 nM.
